Measurements reported in ChEMBL document CHEMBL3414427, “Structure-activity relationships of 3-O-β-chacotriosyl ursolic acid derivatives as novel H5N1 entry inhibitors” (Eur J Med Chem, 2015).
pIC50: −log10 of the molar value. Calls of active or inactive are those of the source. No cut-off for these calls is given here.

What was measured:
[1] = Cytotoxicity against MDCK cells; format: cell-based, Canis lupus familiaris; conditions: dog
Summary of the method: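 MDCK cells (ATCC) grown in DMEM containing glutamine, supplemented with 10% fetal calf serum. CC50 is the mean of three independent assays.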

[2] = cells; format: functional, cell-based, Influenza A virus (A/Thailand/Kan353/2004(H5N1)); conditions: Influenza A virus, MDCK, 48 h
[3] = molecular target: Neuraminidase (Influenza A virus) (UniProt A5Z252); assay: Inhibition of Influenza A virus (H5N1) neuraminidase N1 at 20 microg/ml after 30 mins by fluorescence based assay
Summary of the method: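 Fluorescence-based kit assay with purified N1-type neuraminidase in detection buffer. Test compound was added, then neuraminidase substrate. Incubated at 37 °C for 30 min; fluorescence read at excitation 340 nm and emission 535 nm.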

[4] = tested on: Vesicular stomatitis virus; assay: Antiviral activity against VSV-G enveloped pseudovirus; format: functional, organism-based
Summary of the method: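 VSV-G pseudotyped particles (negative control), incubated with compound instead of H5N1 pseudovirus. MDCK cells (ATCC; DMEM with glutamine plus 10% FCS), seeded at 10⁴/well and grown overnight, then infected and incubated a further 48 h. Cells were PBS-washed and lysed, and luciferase activity was read by luminometer after adding substrate.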

Row | Structure (SMILES) | CC50 [1] [µM] | pIC50 [2] | inhibition [3] | inhibition [4]
1 | CCOC(=O)[C@]12CC[C@@H](C)[C@H](C)[C@H]1C1=CC[C@@H]3[C@@]4(C)CC[C@H](O[C@@H]5O[C@H](CO)[C@@H](O[C@@H]6O[C@@H](C)[C@H](O)[C@@H](O)[C@H]6O)[C@H](O)[C@H]5O[C@@H]5O[C@@H](C)[C@H](O)[C@@H](O)[C@H]5O)C(C)(C)[C@@H]4CC[C@@]3(C)[C@]1(C)CC2 | 19.1 | 5.94 |  | 
2 | O=C(NCCN1CCCCC1)c1cc(F)cc(C(F)(F)F)c1 | 1480 | 5.35 |  | 
3 | CCN(CC)C(=O)[C@]12CC[C@@H](C)[C@H](C)[C@H]1C1=CC[C@@H]3[C@@]4(C)CC[C@H](O[C@@H]5O[C@H](CO)[C@@H](O[C@@H]6O[C@@H](C)[C@H](O)[C@@H](O)[C@H]6O)[C@H](O)[C@H]5O[C@@H]5O[C@@H](C)[C@H](O)[C@@H](O)[C@H]5O)C(C)(C)[C@@H]4CC[C@@]3(C)[C@]1(C)CC2 | 47 | 5.85 |  | 
4 | C[C@H]1[C@H](C)CC[C@]2(C(=O)OC3CCCC3)CC[C@]3(C)C(=CC[C@@H]4[C@@]5(C)CC[C@H](O[C@@H]6O[C@H](CO)[C@@H](O[C@@H]7O[C@@H](C)[C@H](O)[C@@H](O)[C@H]7O)[C@H](O)[C@H]6O[C@@H]6O[C@@H](C)[C@H](O)[C@@H](O)[C@H]6O)C(C)(C)[C@@H]5CC[C@]43C)[C@H]12 | 24.2 | 5.31 |  | 
5 | COC(=O)[C@@]1(C)CC[C@]2(C)CC[C@]3(C)C(=CC(=O)[C@@H]4[C@@]5(C)CC[C@H](O[C@@H]6O[C@H](CO)[C@@H](O[C@@H]7O[C@@H](C)[C@H](O)[C@@H](O)[C@H]7O)[C@H](O)[C@H]6O[C@@H]6O[C@@H](C)[C@H](O)[C@@H](O)[C@H]6O)C(C)(C)[C@@H]5CC[C@]43C)[C@@H]2C1 | 17.1 | 5.31 |  | 
6 | C=CCOC(=O)[C@]12CC[C@@H](C)[C@H](C)[C@H]1C1=CC[C@@H]3[C@@]4(C)CC[C@H](O[C@@H]5O[C@H](CO)[C@@H](O[C@@H]6O[C@@H](C)[C@H](O)[C@@H](O)[C@H]6O)[C@H](O)[C@H]5O[C@@H]5O[C@@H](C)[C@H](O)[C@@H](O)[C@H]5O)C(C)(C)[C@@H]4CC[C@@]3(C)[C@]1(C)CC2 | 21.8 | 4.47 |  | 
7 | COC(=O)[C@]12CCC(C)(C)C[C@H]1C1=CC[C@@H]3[C@@]4(C)CC[C@H](O[C@@H]5O[C@H](CO)[C@@H](O[C@@H]6O[C@@H](C)[C@H](O)[C@@H](O)[C@H]6O)[C@H](O)[C@H]5O[C@@H]5O[C@@H](C)[C@H](O)[C@@H](O)[C@H]5O)C(C)(C)[C@@H]4CC[C@@]3(C)[C@]1(C)CC2 | 16.9 | 5.43 |  | 
8 | COC(=O)[C@]12CC[C@@H](C)[C@H](C)[C@H]1C1=CC(=O)[C@@H]3[C@@]4(C)CC[C@H](O[C@@H]5O[C@H](CO)[C@@H](O[C@@H]6O[C@@H](C)[C@H](O)[C@@H](O)[C@H]6O)[C@H](O)[C@H]5O[C@@H]5O[C@@H](C)[C@H](O)[C@@H](O)[C@H]5O)C(C)(C)[C@@H]4CC[C@@]3(C)[C@]1(C)CC2 | 38.4 | 5.25 |  | 
9 | C[C@H]1[C@H](C)CC[C@]2(C(=O)O)CC[C@]3(C)C(=CC[C@@H]4[C@@]5(C)CC[C@H](O[C@@H]6O[C@H](CO)[C@@H](O[C@@H]7O[C@@H](C)[C@H](O)[C@@H](O)[C@H]7O)[C@H](O)[C@H]6O[C@@H]6O[C@@H](C)[C@H](O)[C@@H](O)[C@H]6O)C(C)(C)[C@@H]5CC[C@]43C)[C@H]12 | 26.2 | 5.00 |  | 
10 | C=C(C)[C@@H]1CC[C@]2(C(=O)OC)CC[C@]3(C)[C@H](CC[C@@H]4[C@@]5(C)CC[C@H](O[C@@H]6O[C@H](CO)[C@@H](O[C@@H]7O[C@@H](C)[C@H](O)[C@@H](O)[C@H]7O)[C@H](O)[C@H]6O[C@@H]6O[C@@H](C)[C@H](O)[C@@H](O)[C@H]6O)C(C)(C)[C@@H]5CC[C@]43C)[C@H]12 | 33.9 | 5.68 |  | 
11 | CCCOC(=O)[C@]12CC[C@@H](C)[C@H](C)[C@H]1C1=CC[C@@H]3[C@@]4(C)CC[C@H](O[C@@H]5O[C@H](CO)[C@@H](O[C@@H]6O[C@@H](C)[C@H](O)[C@@H](O)[C@H]6O)[C@H](O)[C@H]5O[C@@H]5O[C@@H](C)[C@H](O)[C@@H](O)[C@H]5O)C(C)(C)[C@@H]4CC[C@@]3(C)[C@]1(C)CC2 | 19.2 | 5.64 |  | 
12 | CCCCCOC(=O)[C@]12CC[C@@H](C)[C@H](C)[C@H]1C1=CC[C@@H]3[C@@]4(C)CC[C@H](O[C@@H]5O[C@H](CO)[C@@H](O[C@@H]6O[C@@H](C)[C@H](O)[C@@H](O)[C@H]6O)[C@H](O)[C@H]5O[C@@H]5O[C@@H](C)[C@H](O)[C@@H](O)[C@H]5O)C(C)(C)[C@@H]4CC[C@@]3(C)[C@]1(C)CC2 | 20.1 | 5.43 |  | 
13 | CNC(=O)[C@]12CC[C@@H](C)[C@H](C)[C@H]1C1=CC[C@@H]3[C@@]4(C)CC[C@H](O[C@@H]5O[C@H](CO)[C@@H](O[C@@H]6O[C@@H](C)[C@H](O)[C@@H](O)[C@H]6O)[C@H](O)[C@H]5O[C@@H]5O[C@@H](C)[C@H](O)[C@@H](O)[C@H]5O)C(C)(C)[C@@H]4CC[C@@]3(C)[C@]1(C)CC2 | > 200 | 4.65 |  | 
14 | COC(=O)[C@]12CC[C@@H](C)[C@H](C)[C@H]1C1=CC[C@@H]3[C@@]4(C)CC[C@@H](O[C@@H]5O[C@H](CO)[C@@H](O[C@@H]6O[C@@H](C)[C@H](O)[C@@H](O)[C@H]6O)[C@H](O)[C@H]5O[C@@H]5O[C@@H](C)[C@H](O)[C@@H](O)[C@H]5O)C(C)(C)[C@@H]4CC[C@@]3(C)[C@]1(C)CC2 | > 200 | 5.88 | inactive | inactive
15 | C[C@H]1[C@H](C)CC[C@]2(C(=O)N(C)C)CC[C@]3(C)C(=CC[C@@H]4[C@@]5(C)CC[C@H](O[C@@H]6O[C@H](CO)[C@@H](O[C@@H]7O[C@@H](C)[C@H](O)[C@@H](O)[C@H]7O)[C@H](O)[C@H]6O[C@@H]6O[C@@H](C)[C@H](O)[C@@H](O)[C@H]6O)C(C)(C)[C@@H]5CC[C@]43C)[C@H]12 | 48.6 | 6.01 | inactive | inactive
16 | COC(=O)[C@]12CC[C@@H](C)[C@H](C)[C@H]1C1=CC[C@@H]3[C@@]4(C)CC[C@H](O[C@@H]5O[C@H](CO)[C@@H](O[C@@H]6O[C@@H](C)[C@H](O)[C@@H](O)[C@H]6O)[C@H](O)[C@H]5O[C@@H]5O[C@@H](C)[C@H](O)[C@@H](O)[C@H]5O)C(C)(C)[C@@H]4CC[C@@]3(C)[C@]1(C)CC2 | 13 | 5.99 | inactive | inactive
